According to ChEMBL document CHEMBL5058577, “EUbOPEN Chemogenomics Library 2 (Multiplex)” (2022):

System: Fibroblast
Experiment: Multiplex assay against human fibroblast
Format: toxicity, cell-based
Summary of the method: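 Phenotypes for tubulin, mitochondrial mass and membrane permeability are expressed as per cents of healthy-nucleus cells. Cells were stained live at seeding with Hoechst33342, BioTracker Green Microtubule Cytoskeleton Dye, MitoTracker Red and Annexin V Alexa Fluor 680, then imaged after compound addition on a CQ1 microscope at 37°C and 5% CO2. Machine-learning gating in CellPathfinder separated Hoechst high-intensity objects from normal cells, divided normal cells by nuclear state (healthy, pyknosed, fragmented) and divided pyknosed cells into mitotic or apoptotic.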

[1] = 12 h, 1 µM, compound concentration 1 uM, replicate 1
[2] = 12 h, 1 µM, compound concentration 1 uM, replicate 2
[3] = 12 h, 10 µM, compound concentration 10 uM, replicate 1
[4] = 12 h, 10 µM, compound concentration 10 uM, replicate 2
[5] = 24 h, 1 µM, compound concentration 1 uM, replicate 1
[6] = 24 h, 1 µM, compound concentration 1 uM, replicate 2
[7] = 24 h, 10 µM, compound concentration 10 uM, replicate 1
[8] = 24 h, 10 µM, compound concentration 10 uM, replicate 2
[9] = 48 h, 1 µM, compound concentration 1 uM, replicate 1
[10] = 48 h, 1 µM, compound concentration 1 uM, replicate 2
[11] = 48 h, 10 µM, compound concentration 10 uM, replicate 1
[12] = 48 h, 10 µM, compound concentration 10 uM, replicate 2

## Cc1cc(-c2ccc3c(c2)CC[C@H]3N2CC3(CCN(C(=O)Cc4cn5cc(C)sc5n4)CC3)C2)ncn1 [PF-5190457]
[1]
  Population Apoptotic (%): 29%
  Population Fragmented Nuclei (%): 16%
  Population Healthy Nuclei (%): 71%
  Population Hoechst High Intensity Objects (%): 4%
  Population Membrane Permeable-Phenotype (%): 1%
  Population Mitochondria Different-Phenotype (%): 5%
  Population Mitotic Cells (%): 70%
  Population Normal (%): 96%
  Population Pyknosed Nuclei (%): 11%
  Population Tubulin-Different-Phenotype (%): 24%
  Total Cell Count: 150
[2]
  Population Apoptotic (%): 30%
  Population Fragmented Nuclei (%): 18%
  Population Healthy Nuclei (%): 46%
  Population Membrane Permeable-Phenotype (%): 9%
  Population Mitochondria Different-Phenotype (%): 0%
  Population Normal (%): 95%
  Population Pyknosed Nuclei (%): 34%
  Population Tubulin-Different-Phenotype (%): 48%
  Total Cell Count: 121
[3]
  Population Apoptotic (%): 36%
  Population Fragmented Nuclei (%): 17%
  Population Healthy Nuclei (%): 63%
  Population Hoechst High Intensity Objects (%): 4%
  Population Membrane Permeable-Phenotype (%): 1%
  Population Mitochondria Different-Phenotype (%): 5%
  Population Mitotic Cells (%): 63%
  Population Normal (%): 95%
  Population Pyknosed Nuclei (%): 18%
  Population Tubulin-Different-Phenotype (%): 38%
  Total Cell Count: 186
[4]
  Population Apoptotic (%): 45%
  Population Fragmented Nuclei (%): 20%
  Population Healthy Nuclei (%): 55%
  Population Hoechst High Intensity Objects (%): 1%
  Population Membrane Permeable-Phenotype (%): 6%
  Population Mitochondria Different-Phenotype (%): 4%
  Population Mitotic Cells (%): 54%
  Population Normal (%): 98%
  Population Pyknosed Nuclei (%): 24%
  Population Tubulin-Different-Phenotype (%): 56%
  Total Cell Count: 138
[5]
  Population Apoptotic (%): 54%
  Population Fragmented Nuclei (%): 19%
  Population Healthy Nuclei (%): 72%
  Population Hoechst High Intensity Objects (%): 2%
  Population Membrane Permeable-Phenotype (%): 1%
  Population Mitochondria Different-Phenotype (%): 4%
  Population Mitotic Cells (%): 45%
  Population Normal (%): 97%
  Population Pyknosed Nuclei (%): 7%
  Population Tubulin-Different-Phenotype (%): 26%
  Total Cell Count: 141
[6]
  Population Apoptotic (%): 15%
  Population Fragmented Nuclei (%): 23%
  Population Healthy Nuclei (%): 43%
  Population Hoechst High Intensity Objects (%): 3%
  Population Membrane Permeable-Phenotype (%): 5%
  Population Mitochondria Different-Phenotype (%): 5%
  Population Mitotic Cells (%): 84%
  Population Normal (%): 96%
  Population Pyknosed Nuclei (%): 32%
  Population Tubulin-Different-Phenotype (%): 54%
  Total Cell Count: 126
[7]
  Population Apoptotic (%): 44%
  Population Fragmented Nuclei (%): 19%
  Population Healthy Nuclei (%): 64%
  Population Hoechst High Intensity Objects (%): 3%
  Population Membrane Permeable-Phenotype (%): 0%
  Population Mitochondria Different-Phenotype (%): 6%
  Population Mitotic Cells (%): 55%
  Population Normal (%): 96%
  Population Pyknosed Nuclei (%): 16%
  Population Tubulin-Different-Phenotype (%): 37%
  Total Cell Count: 180
[8]
  Population Apoptotic (%): 53%
  Population Fragmented Nuclei (%): 25%
  Population Healthy Nuclei (%): 49%
  Population Hoechst High Intensity Objects (%): 5%
  Population Membrane Permeable-Phenotype (%): 1%
  Population Mitochondria Different-Phenotype (%): 7%
  Population Mitotic Cells (%): 46%
  Population Normal (%): 94%
  Population Pyknosed Nuclei (%): 25%
  Population Tubulin-Different-Phenotype (%): 60%
  Total Cell Count: 134
[9]
  Population Apoptotic (%): 78%
  Population Fragmented Nuclei (%): 30%
  Population Healthy Nuclei (%): 59%
  Population Hoechst High Intensity Objects (%): 6%
  Population Membrane Permeable-Phenotype (%): 2%
  Population Mitochondria Different-Phenotype (%): 2%
  Population Mitotic Cells (%): 21%
  Population Normal (%): 93%
  Population Pyknosed Nuclei (%): 9%
  Population Tubulin-Different-Phenotype (%): 23%
  Total Cell Count: 157
[10]
  Population Apoptotic (%): 34%
  Population Fragmented Nuclei (%): 32%
  Population Healthy Nuclei (%): 47%
  Population Hoechst High Intensity Objects (%): 2%
  Population Membrane Permeable-Phenotype (%): 14%
  Population Mitochondria Different-Phenotype (%): 6%
  Population Mitotic Cells (%): 65%
  Population Normal (%): 97%
  Population Pyknosed Nuclei (%): 20%
  Population Tubulin-Different-Phenotype (%): 68%
  Total Cell Count: 132
[11]
  Population Apoptotic (%): 63%
  Population Fragmented Nuclei (%): 22%
  Population Healthy Nuclei (%): 66%
  Population Hoechst High Intensity Objects (%): 6%
  Population Membrane Permeable-Phenotype (%): 0%
  Population Mitochondria Different-Phenotype (%): 12%
  Population Mitotic Cells (%): 36%
  Population Normal (%): 93%
  Population Pyknosed Nuclei (%): 10%
  Population Tubulin-Different-Phenotype (%): 37%
  Total Cell Count: 192
[12]
  Population Apoptotic (%): 62%
  Population Fragmented Nuclei (%): 30%
  Population Healthy Nuclei (%): 51%
  Population Hoechst High Intensity Objects (%): 1%
  Population Membrane Permeable-Phenotype (%): 5%
  Population Mitochondria Different-Phenotype (%): 14%
  Population Mitotic Cells (%): 37%
  Population Normal (%): 98%
  Population Pyknosed Nuclei (%): 18%
  Population Tubulin-Different-Phenotype (%): 64%
  Total Cell Count: 135
